Test [1] is described as follows: nonspecific flux increase, KCNQ1-free cells – parental CHO cells, counter-screen for KCNQ1 potentiator project (AID 493006;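 active = duplicate-averaged activation above buffer control mean plus 5 SD of those controls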;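 as to activation: fluorescence ratio of max minus min over baseline after K+ and Tl+ depolarization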). The following applies: parental CHO-K1 cells, FluxOR thallium flux, at 10 µM; stronger effect = higher value. The essentials:
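Material: untransfected host CHO-K1 cells with FluxOR thallium dye. Timing: overnight 37 °C plating, 90 min RT dye, 20 min compound. Detection: kinetic FluxOR fluorescence, 10 s baseline, 110 s after stimulus. Read-out basis: max-minus-min fluorescence over baseline, percent of buffer-to-R-L3 span. Replicates: duplicate wells per compound, percent values averaged.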
On the technique in general: Counterscreens check selectivity or assay interference.

Test [2] concerns the target Potassium voltage-gated channel subfamily KQT member 1 (Homo sapiens) (UniProt P51787). Put plainly: enhancement of KCNQ1 channel thallium flux – FluxOR thallium flux, CHO cells, duplicates, confirmation (AID 493007;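 active = potentiation averaged over duplicate wells exceeding buffer-only control mean by more than 3 SD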;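 as to outcome: cells depolarized by a potassium plus thallium sulfate stimulus after compound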). Particulars: KCNQ1 cell line, FluxOR thallium flux fluorescence, at 10 µM; stronger effect = higher value, % of reference activator effect, buffer zero. The essentials:
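Test system – KCNQ1-expressing CHO cell line · Incubation – FluxOR dye loading 90 min, compound exposure 20 min, room temperature · Detection – FluxOR Tl+ flux fluorescence, 10 s baseline plus 110 s recording · Controls – buffer-only wells as 0% and R-L3 activator as 100%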

For test [3], the target named is Potassium voltage-gated channel subfamily KQT member 2 (Rattus norvegicus) (UniProt O88943). The test is described as follows: KCNQ2 thallium flux enhancement – KCNQ2-CHO-K1 cells, selectivity assay for KCNQ1 potentiator project (AID 493009).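 Also: assay conditions were tuned for KCNQ1 rather than KCNQ2 modulators; signal is max minus min fluorescence divided by baseline after thallium stimulus.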 The following applies: FluxOR thallium flux fluorescence, at 10 µM; stronger effect = higher value, scaled: buffer 0, activator control 100.
Sequence of Potassium voltage-gated channel subfamily KQT member 2 (Rattus norvegicus) (O88943 whole entry, looked up): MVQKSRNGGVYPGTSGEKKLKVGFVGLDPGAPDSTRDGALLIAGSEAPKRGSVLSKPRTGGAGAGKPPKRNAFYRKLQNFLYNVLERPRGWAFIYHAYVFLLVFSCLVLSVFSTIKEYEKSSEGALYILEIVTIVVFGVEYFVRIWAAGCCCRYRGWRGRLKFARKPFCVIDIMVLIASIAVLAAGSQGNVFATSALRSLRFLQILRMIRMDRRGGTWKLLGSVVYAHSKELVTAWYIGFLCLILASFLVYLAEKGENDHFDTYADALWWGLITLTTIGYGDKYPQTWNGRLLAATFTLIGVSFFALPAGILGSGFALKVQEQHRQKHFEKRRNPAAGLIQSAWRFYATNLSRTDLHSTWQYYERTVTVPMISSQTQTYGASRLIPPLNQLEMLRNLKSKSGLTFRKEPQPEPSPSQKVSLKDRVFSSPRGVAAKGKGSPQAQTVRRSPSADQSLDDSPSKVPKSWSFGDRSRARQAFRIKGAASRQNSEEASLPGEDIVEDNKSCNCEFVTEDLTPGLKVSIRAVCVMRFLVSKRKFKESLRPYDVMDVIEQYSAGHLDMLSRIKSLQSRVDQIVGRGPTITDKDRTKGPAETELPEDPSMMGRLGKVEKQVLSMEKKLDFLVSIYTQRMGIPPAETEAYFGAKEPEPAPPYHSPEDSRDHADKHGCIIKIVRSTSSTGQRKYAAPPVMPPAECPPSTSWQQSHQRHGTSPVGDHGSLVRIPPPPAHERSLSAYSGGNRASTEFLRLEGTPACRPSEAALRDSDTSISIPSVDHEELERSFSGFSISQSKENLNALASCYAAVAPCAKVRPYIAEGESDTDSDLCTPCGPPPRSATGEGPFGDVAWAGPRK

Test [4] concerns the target Potassium voltage-gated channel subfamily KQT member 1 (Homo sapiens) (UniProt P51787). Put plainly: KCNQ1 activators by electrophysiology – IonWorks patch clamp, KCNQ1-CHO cells, orthogonal assay for KCNQ1 potentiator project, confirmation (AID 493184;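 active = current rise at least 3 SD above the untreated control mean in each of two repeat wells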). The following applies: automated patch clamp current, at 10 µM; stronger effect = higher value. The essentials:
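Read-out: Percent current increase versus pre-compound level | Assay system: CHO cells carrying KCNQ1 | Measured by: Automated perforated-patch electrophysiology | Medium: External bath solution at pH 7.4 | Dosing: One dose, 10 µM final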

Activity calls are given as the source filed them.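 The calls were made as follows, unless noted: active = mean duplicate potentiation above the buffer control mean plus 5 SD of buffer wells; inactive = the rest.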

Sequence of Potassium voltage-gated channel subfamily KQT member 1 (Homo sapiens) (P51787 whole entry, looked up): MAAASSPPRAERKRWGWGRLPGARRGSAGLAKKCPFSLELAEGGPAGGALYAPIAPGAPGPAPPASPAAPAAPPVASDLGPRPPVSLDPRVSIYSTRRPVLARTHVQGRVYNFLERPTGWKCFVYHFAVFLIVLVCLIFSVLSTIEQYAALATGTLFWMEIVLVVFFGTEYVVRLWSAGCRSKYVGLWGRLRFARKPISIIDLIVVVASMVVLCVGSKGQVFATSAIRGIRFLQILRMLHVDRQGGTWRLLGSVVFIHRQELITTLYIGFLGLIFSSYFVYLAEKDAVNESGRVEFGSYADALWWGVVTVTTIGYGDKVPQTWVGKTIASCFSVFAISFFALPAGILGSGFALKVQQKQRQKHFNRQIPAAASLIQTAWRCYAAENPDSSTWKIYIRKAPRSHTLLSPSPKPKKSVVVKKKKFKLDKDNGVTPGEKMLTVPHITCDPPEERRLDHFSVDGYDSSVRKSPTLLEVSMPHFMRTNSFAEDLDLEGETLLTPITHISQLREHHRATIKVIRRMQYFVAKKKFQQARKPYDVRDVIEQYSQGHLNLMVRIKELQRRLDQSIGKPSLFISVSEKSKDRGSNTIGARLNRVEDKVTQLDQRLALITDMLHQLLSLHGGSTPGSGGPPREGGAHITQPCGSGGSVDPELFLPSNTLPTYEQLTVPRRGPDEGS

With `O=C(NC(=S)NCc1ccccc1)c1cccs1`, the activation in test [1] was 167% (active). Besides, the potentiation in test [2] was 81% (active); in test [3] it was 232% (active). For the same molecule, the result in test [4] was inactive.
For `CC(C)OC(=O)c1c(NS(=O)(=O)c2ccccc2)sc2c1CCCC2`, in that order: 262% (active), 126% (active), 338% (active) and “inactive”.
Take `O=c1[nH]sc2ccccc12`: the result in test [1], in test [2], in test [3] and in test [4] was inactive.
Consider `CCCc1c(C)[nH]c2ccc(NC(C)=O)cc2c1=O`, for which the result in test [1], in test [2], in test [3] and in test [4] was inactive.
As for `COc1ccccc1C(=O)NNC(=O)C(=O)Nc1ccc(C)cc1`, the activation in test [1] was 534% (active). The potentiation in test [2] is 182% (active); in test [3] it was 593% (active). In test [4], the outcome was inactive.
For `CCc1nnc(NC(=O)CCC(=O)N2CCN(C3CCCCC3)CC2)s1`, the result in test [1], in test [2], in test [3] and in test [4] was inactive.
As for `CCOC(=O)c1cccc(C(=O)Nc2nc3ccc(OC)cc3s2)n1`, the result in test [1], in test [2], in test [3] and in test [4] was inactive.
As to `Cn1ncc2c(O/N=C(\N)c3ccc(C(F)(F)F)cc3)ncnc21`, the outcome in test [1], in test [2], in test [3] and in test [4] was inactive.
`O=C1C=C(NCc2ccccc2)c2ccccc2C1=O`: the activation in test [1] is 140% (active). For the same molecule, the potentiation in test [2] was 24% (active). Further, the outcome in test [3] and in test [4] was inactive.
For the molecule `O=C(Nc1nc(=O)c2ccccc2s1)c1ccc(Cl)cc1`, in test [1], the activation is 246% (active). Also, the potentiation in test [2] is 85.5% (active); in test [3] it was 242% (active). Also, the outcome in test [4] was inactive.
As to `O=C(NC(=S)Nc1ccccc1N1CCCC1)c1cccc(F)c1`, the result in test [1] and in test [4] was inactive. Further, the potentiation is 37% (active) in test [2] and 144% (active) in test [3].
With `C/C(=N\Nc1nc2ccccc2[nH]1)c1ccc(Cl)s1`, the result in test [1], in test [2] and in test [4] was inactive. In addition, the potentiation in test [3] is 156% (active).
With `OC1(c2ccc(Br)cc2)CCNCC1`, the outcome in test [1], in test [2], in test [3] and in test [4] was inactive.
For the molecule `CC(C)COn1c(=S)[nH]c2ccccc2c1=O`, the activation in test [1] is 164% (active). Besides, the result in test [2] and in test [4] was inactive. In addition, the potentiation in test [3] is 198% (active).
For the molecule `Cc1ccc(C(=O)CC(=O)c2cccc(F)c2)c(O)c1`, the activation in test [1] was 156% (active). Also, the potentiation in test [2] is 35% (active); in test [3], 150% (active). The result in test [4] was inactive.
For `C=CCn1sc(=N)c(C#N)c1N`, in that order: 528% (active), 195% (active), 492% (active) and “inactive”.
With `Cc1ccc(C)c(S(=O)(=O)NCC(=O)N2CCCC2)c1`, the result in test [1], in test [2], in test [3] and in test [4] was inactive.
For the molecule `C=CCn1c(O)c(N=NC(=S)Nc2ccccc2C)c2cc(S(=O)(=O)N3CCOCC3)ccc21`, the activation in test [1] is 218% (active). The potentiation was 45% (active) in test [2] and 226% (active) in test [3]. Also, the result in test [4] was inactive.
For `Cc1cc(Nc2cc(N3CCN(C)CC3)nc(Sc3ccc(NC(=O)C4CC4)cc3)n2)n[nH]1`, in that order: 140% (active), 30% (active), 144% (active) and “inactive”.
Consider `CSc1nc(C)c2c(n1)N(c1ccc(C(C)C)cc1)CC2`, for which the outcome in test [1], in test [2], in test [3] and in test [4] was inactive.
For the molecule `Cc1cccc(NC(=O)Nc2ccc(OCc3ccccc3)cc2)n1`, the result in test [1], in test [2], in test [3] and in test [4] was inactive.
As to `CNc1ccccc1C(=O)OC(C)C(=O)Nc1ccc(Cl)cn1` (stereo not given), the result in test [1], in test [2], in test [3] and in test [4] was inactive.
Consider `Cc1nn(-c2ccccc2)nc1C(=O)NNC(=O)c1cccc2ccccc12`, for which the outcome in test [1] and in test [4] was inactive. The potentiation in test [2] is 53% (active); in test [3], 182% (active).
Take `CC(C)(C)NC(=O)C(=O)NNC(=O)C12CC3CC(CC(C3)C1)C2`: the activation in test [1] is 178% (active). Besides, the potentiation in test [2] is 40% (active); in test [3] it was 192% (active). Also, the outcome in test [4] was inactive.
In the case of `Cc1sc(NC(=O)CS(=O)(=O)c2ccccc2)c(C#N)c1C`, the outcome in test [1], in test [2], in test [3] and in test [4] was inactive.
With `COc1cccc(NC(=S)NCCN2CCOCC2)c1`, in test [1], the activation was 156% (active). Moreover, the potentiation in test [2] was 26% (active); in test [3], 162% (active). The result in test [4] was inactive.
As for `Cc1cc(SCNC(=O)c2ccccc2)ncn1`, the outcome in test [1], in test [2], in test [3] and in test [4] was inactive.
As to `Cc1sc(-n2c(C)cc(/C=N/n3cnnc3)c2C)c(C#N)c1C`, the result in test [1], in test [3] and in test [4] was inactive. In addition, in test [2], the potentiation is 17.5% (active).
As to `CS(=O)(=O)NN1C(=O)c2ccccc2NC1c1ccccc1F` (stereo not given), in test [1], the activation is 143% (active). For the same molecule, the potentiation in test [2] was 32.5% (active). Besides, the outcome in test [3] and in test [4] was inactive.
As to `CC(O)Cc1cn([C@@H](CCCCN)C(=O)N2CCNCC2)nn1` (stereo not given in full), the result in test [1], in test [2], in test [3] and in test [4] was inactive.

Values taken from PubChem BioAssay.
